The values below come from ChEMBL document CHEMBL1155141, “Pyrophosphorolytic excision of nonobligate chain terminators by hepatitis C virus NS5B polymerase” (Antimicrob Agents Chemother, 2007).

In assay [1] the target is RNA-directed RNA polymerase (Hepacivirus hominis, UniProt O39930, S282T). The experiment in a line: Inhibition of HCV NS5B polymerase S282T mutant assessed as blocking of full length RNA product formation by single-nucleotide incorporation assay. The method, boiled down: (§1)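 Run 30 min with 3 μM each NTP, competing nucleotide 300 nM. Full-length product was resolved on urea gels and quantified by phosphorimager. IC50 came from a four-parameter logistic fit, three independent experiments. The ratio is S282T IC50 over wild-type IC50.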

In assay [2] the test system is Hepacivirus hominis. The experiment in a line: Ratio of IC50 for HCV NS5B polymerase S282T mutant to IC50 for HCV NS5B polymerase by single-nucleotide incorporation assay. The method, boiled down: as §1
For assay [3], the system named is Hepacivirus hominis. The experiment in a line: Inhibition of HCV NS5B polymerase assessed as chain termination of RNA synthesis.
Assay [4] can be described thus: Inhibition of HCV NS5B polymerase assessed as blocking of full length RNA product formation by single-nucleotide incorporation assay. More on the design: species or system Hepacivirus hominis. In short, it runs like this:
as §1

Active and inactive are the calls of the source. The rule behind the calls is not given here.

RNA-directed RNA polymerase, sequence (O39930 entry or part of it S282T): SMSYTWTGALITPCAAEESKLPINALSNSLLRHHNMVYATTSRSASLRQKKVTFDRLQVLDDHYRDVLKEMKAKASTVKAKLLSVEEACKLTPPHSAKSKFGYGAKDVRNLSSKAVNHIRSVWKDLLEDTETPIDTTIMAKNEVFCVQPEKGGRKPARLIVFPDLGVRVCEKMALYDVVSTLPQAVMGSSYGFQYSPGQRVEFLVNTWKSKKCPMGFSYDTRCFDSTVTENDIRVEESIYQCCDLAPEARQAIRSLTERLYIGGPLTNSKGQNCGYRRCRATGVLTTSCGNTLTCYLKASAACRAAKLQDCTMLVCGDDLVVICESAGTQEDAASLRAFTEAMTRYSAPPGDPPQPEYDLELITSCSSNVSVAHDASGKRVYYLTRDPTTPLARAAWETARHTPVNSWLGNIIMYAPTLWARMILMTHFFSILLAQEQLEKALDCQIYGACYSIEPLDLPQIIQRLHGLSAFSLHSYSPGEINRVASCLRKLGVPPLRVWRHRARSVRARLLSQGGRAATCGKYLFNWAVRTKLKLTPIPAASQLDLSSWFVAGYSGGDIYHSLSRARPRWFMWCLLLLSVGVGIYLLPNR

Regarding `Nc1ccn([C@@H]2O[C@H](COP(=O)(O)OP(=O)(O)OP(=O)(O)O)C[C@H]2O)c(=O)n1`, the results for the IC50 in assay [1] and in assay [4] were 0.77 µM and 0.46 µM, respectively. Further, the Ratio IC50 with Hepacivirus hominis [2] worked out at 1.7. The result in the assay on Hepacivirus hominis [3] was Active.
As for `C[C@@]1(O)[C@H](O)[C@@H](COP(=O)(O)OP(=O)(O)OP(=O)(O)O)O[C@H]1n1cnc2c(N)ncnc21`, the values for the IC50 in assay [1] and in assay [4] were above 100 µM and 4.2 µM, respectively. The Ratio IC50 in the assay with Hepacivirus hominis [2] is above 24.
For `C[C@@]1(O)[C@H](O)[C@@H](COP(=O)(O)OP(=O)(O)OP(=O)(O)O)O[C@H]1n1ccc(N)nc1=O` [2'-C-METHYLCYTIDINE TRIPHOSPHATE], the IC50 in assay [1] stood at 60 µM; in assay [4] it was 6.3 µM. Further, the Ratio IC50 in the assay on Hepacivirus hominis [2] was determined as 9.5.
Turning to `Nc1nc2c(ncn2[C@@H]2O[C@H](COP(=O)(O)OP(=O)(O)OP(=O)(O)O)C[C@H]2O)c(=O)[nH]1`, in the assay on Hepacivirus hominis [3], the result was Active.
Consider `Nc1ncnc2c1ncn2[C@@H]1O[C@H](COP(=O)(O)OP(=O)(O)OP(=O)(O)O)C[C@H]1O`, for which the IC50 in assay [1] was 8.8 µM; in assay [4] it was 4.4 µM. Moreover, the Ratio IC50 in the assay with Hepacivirus hominis [2] came out at 2. Further, in the assay with Hepacivirus hominis [3], the outcome was Active.
With `O=c1ccn([C@@H]2O[C@H](COP(=O)(O)OP(=O)(O)OP(=O)(O)O)C[C@H]2O)c(=O)[nH]1`, the outcome in the assay on Hepacivirus hominis [3] was Active.
